From the EternaBench riboswitch data

System: MS2 coat protein
Assay: apparent Kd, MS2 coat protein; higher = weaker binding; RNA-MaP array; FMN 200 µM where present
Outline: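 The apparent Kd is the median of filtered binding-curve fits, one per cluster, to green signal normalised to red-channel RNA signal and control-cluster median Fmax. The clusters were on Illumina sequencing chips, and stalled E. coli RNA polymerase had transcribed the designs on them. Titration used SNAP-549-labelled MS2 coat protein from 0.7 or 1.5 nM, doubling to 3 µM, without and then with constant ligand, in 100 mM Tris-HCl pH 7.5, 80 mM KCl, 4 mM MgCl2, BSA, DTT, yeast tRNA and Tween-20.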

[1] = designed as: OFF switch for flavin mononucleotide, no ligand
[2] = ligand present: flavin mononucleotide, designed as: OFF switch for flavin mononucleotide
[3] = designed as: ON switch for flavin mononucleotide, no ligand
[4] = ligand present: flavin mononucleotide, designed as: ON switch for flavin mononucleotide

| Sequence | apparent Kd [1] [nM] | apparent Kd [2] [nM] | apparent Kd [3] [nM] | apparent Kd [4] [nM] |
| --- | --- | --- | --- | --- |
| UCAUGAAGGGCAGGAUAUGGACAUGAGGAUCACCCAUGUACAUGGGAUUAUAUACUGAAUUUAUACUAGAAGGGUUACAUAAAU | 31 | 18.1 | – | – |
| CCUCCAUCAUGAGGAUAUGGCACCUUAUUGGUGCCAGAAGGCAUGUCUCUUGACAUGAGGAUCACCCAUGUAAUAAAUUGGAGG | – | – | 1150 | 109 |
| CGUCUGUGAGGAUAUGGUGUCGUUUACAUGAGGAUCACCCAUGUUUCAUGGGACUAGAGACUAGAAGGUACUGACG | 314 | 413 | – | – |
| CUCAUGAGAGGAUAUACAUGAGGAUCACCCAUGUGGUUAUCUCCUCGGGCUCCAUUACGUAGAAGGCUCAUUUG | 33.9 | 90.6 | – | – |
| AAACACGGACAUGAGGAUCACCCAUGUGGCGAAAGCCUUGGGAGAAGGAUUAAUGCAAAGCAUAAAUAGGAUAUUCAUACCGUG | – | – | 1270 | 243 |
| CUGCUGGAGCUUUGCUUUAGUCGUACAUGAGGAUCACCCAUGUAGGAUAUGGUAGGCUUUGCUUACCAGAAGGAUAGAGUGGUC | 93.5 | 40.6 | – | – |
| CCUCCACAUGAGGAUCACCCAUGUCAGGAUAUCGUGUGUUUUUUUUCGGUCUUUCGUGCGAGAAGGGACGUCUG | 27.4 | 29.9 | – | – |
| GUUAAACAUGAGGAUCACCCAUGUAAGGAUAUGCUGCGGUCGCGCUGACGUGACUGCAGCAGAAGGUACAAUUG | 100 | 77.4 | – | – |
| UCGUGUAUAGAGGAUAUAUUAUUUUUUUUAACAAUAGAAGGCUAAACAUGAGGAUCACCCAUGUAUUUUUUUUU | 31.4 | 44 | – | – |
| CUAUUCCGAGGAUAUACAUGAGGAUCACCCAUGUCGGGCCUCCGCGUUUCGCGCCUCAGUAGAAGGCGGGUUUC | 20.4 | 25.9 | – | – |
| GCAACGCCUGACAUGAGGAUCACCCAUGUUAGAUUGUUAUGUCAGGAUAUUGUCGCGAAAUGUGAUGAGAAGGGAUAUGUUGCU | – | – | 480 | 48.8 |
| GUCAGCUCGUGAGGAUAUACAUGUGCUGGAAACAGCACUAUUGAGUUCACAUGAGGAUCACCCAUGUAGAAGGCACGAGCUGAU | 15.8 | 28 | – | – |
| AUCGGGUCAGGAUAUUGUUAGUUUAGUUGUUUGUAUUAGUUCGAGAAGGGACAUGAGGAUCACCCAUGUGGUAA | 58.4 | 73.2 | – | – |
| UGGUACAUGGGAGGAUAUGGGAAGUUAACAUGAGGAUCACCCAUGUUUGCCGAAAGGCAAAAGAACUAGAAGGCCCAUGUACCU | – | – | 23.1 | 16.4 |
| CCCGCGAUGUCAGGAUAUAGUCGGAGGUGCAGACUAGAAGGGACAUGAGGAUCACCCAUGUGCGUGAAAAUUUAAAACCUAAAU | 39.3 | 119 | – | – |
| GGCGAUCAGGCUAACAUGAGGAUCACCCAUGUGGACUCAUGGUAGGAUAUGCUGUACUUUGUACAGCAGAAGGGCCGGAGAGCC | – | – | 46.1 | 187 |
| UACAUGUGAGGAUAUGUACGAGACCCUGACGGGCCUCGCAGGCAGAAGGCACAUGAGGAUCACCCAUGUGACCG | 27.2 | 99.1 | – | – |
| AUCACAGCCACAGGAUAUCCACAUGAGGAUCACCCAUGUUACCGAAGGGUAGGAGAAGGGUGGCGCUCGUUGCGGACGAUGAAU | – | – | 121 | 15.1 |
| UGGCUACAUGAGGAUCACCCAUGUCAGGAUAUGCCGUUGGAUUGACAUCGUCGUUCGGGUAGAAGGGACUGCGU | 47.6 | 53.1 | – | – |
| UAACAAAUUGUCAGGAUAUCAGUCCCGGCCCAGAUUGAGAAGGGACAUGAGGAUCACCCAUGUAUGAUUCUCAG | – | 114 | – | – |
| UAAUCUCAGAUAGGAUAUAUAGGAUAACUUAAGACCUAACAUGAGGAUCACCCAUGUGAUUAUUCGUAGAAGGAUCAUUGAACA | – | – | 259 | 263 |
| AGCAAGUAUACAUGAGGAUCACCCAUGUUUUUUAGGGUUAUCAGAAGGUACAUUUUGAGAUAGAGUAAGGAUAUGAAAUAUGCG | – | – | 214 | 130 |
| GGAAAUCAUGUAGGAUAUGCAUGGCGAAGCUACGCAGAAGGACAUGAGGAUCACCCAUGUUCUGGCUACCGAGUUCGGUGGCAA | 22.5 | 104 | – | – |
| AUGGAUGUCACAGGAUAUGCUAUGGAUACCAUAGCAGAAGGGUGAUCCAUCCUAUGUAAAUACAUGAGGAUCACCCAUGUAUCC | – | – | 112 | 73.6 |
| AAUAUAAAAGAGCUGGAUAAACUCACAUGAGGAUCACCCAUGUAGGAUAUCAGCACGAUAAGUGCUGAGAAGGACAACCAGCUC | 14.8 | 15.3 | – | – |
| AUCAACCAGGCAGGAUAUCAAUGUGGCCUCAUCGUACACCCUCGCAACAUGAGGAUCACCCAUGUUGAGAAGGGCCAAUUGAGA | 8.52 | 8.99 | – | – |
| AAAAGACAUGAGGAUCACCCAUGUCAAAACGUGGGAGGAUAUGUAUGGAAACCAGACUGUACAGAAGGCCUCUGUC | – | – | 41.7 | 131 |
| AAGGGUACUUUCGGAACGACAUGAGGAUCACCCAUGUAGACUGAGGAUAUCUACUACUAAGGACGGGAGAAGGCAGUGUAAUGU | 18.1 | 17.8 | – | – |

| Sequence | apparent Kd [1] [nM] | apparent Kd [2] [nM] | apparent Kd [3] [nM] | apparent Kd [4] [nM] |
| --- | --- | --- | --- | --- |
| UGGUACAUGGGAGGAUAUGGGUUGAUAACAUGAGGAUCACCCAUGUUAAAUAAGCCGAGAGGCUACUAGAAGGCCCAUGUACCU | – | – | 819 | 28.9 |
| CACGGAUAGUAGAAGGGUGACAUGAGGAUCACCCAUGUACUUAUUUAUUUAUUACUAUUUCAUACACAGGAUAUACUAUCCGUG | – | – | 652 | 176 |
| CUUUUGUGAGGAUAUCAGUAGUAGAACAAUAGUACUACUACUGAGAAGGCACAUGAGGAUCACCCAUGUACCUC | 19.4 | 69.7 | – | – |
| UAUUAUGUCAGAGGAUAUAUAAAUAAAUUUAUAACAUGAGGAUCACCCAUGUACUUUAGUAUGAGGUAGAAGGUUGAUAAGAUA | – | – | 45.4 | 26.8 |
| GCAUGUUGGUAGGAUAUGCAGCGAAAACCGCGAGUAGAAGGAUUGACAUGAGGAUCACCCAUGUGAACCUAAGG | 27.1 | 59.2 | – | – |
| GGGUACAUCGGAGGAUAUCAUGUAAAUACAUGAGGAUCACCCAUGUCGAUGGAGACAUCGGAGAUUGAGAAGGCUGAUGUACCG | – | – | 188 | 9.18 |
| AUCAGCACGUGAGGAUAUGCGUCACUGCGAAAGCAGUGCGGUAAGAUCACAUGAGGAUCACCCAUGUAGAAGGCACGAGCUGAU | 20.8 | 54 | – | – |
| AAAUAAACUAGCAUAAUAUCCUCACAUGAGGAUCACCCAUGUCAGGAUAUUUGUCCUAAAAGGACAGAGAAGGGACGUGCUAGA | 5.07 | 6.27 | – | – |
| CAUUUACAGGGAGGAUAUACAUGAGGAUCACCCAUGUCAUCAUACGAUAUUUCUUUUGUAUGAGUGUAGAAGGCCCAACUACCA | 10.2 | 12 | – | – |
| UUAAAUCAUGUAGGAUAUGCAUGGCGAAGCUACGCAGAAGGACAUGAGGAUCACCCAUGUUCUAGCUACCGAGUACGGUGGCAA | 20.6 | 86.3 | – | – |
| GCCAUCGCAUGAGGAUAUGCUCGGGUUUCCCGAGCAGAAGGCAUGUGAUAACACAUGAGGAUCACCCAUGUAGUUAAGAUGGCA | – | – | 5.69 | 4.83 |
| AGUUUUGUACAUGAGGAUCACCCAUGUUAAUAUGUGGUAGUCAGAAGGCAUUGUUAGUGUUUAUAUGAGGAUAUGAUUAUUCAG | – | – | 41.1 | 16.4 |
| CGAUAACAUAGUUAUCCGUAACGGACAUGAGGAUCACCCAUGUAGGAUAUGUUACUCAACGGGUAACAGAAGGACAUGAGUCUU | 14.4 | 41.7 | – | – |
| AGUGCUAGAGGAUAUGCAGUGGCGUUCUGUAUUCACAGCUCACAUGAGGAUCACCCAUGUAGAAGGCUAGCUAC | 23.6 | 106 | – | – |
| CCAGCAACAUGAGGAUCACCCAUGUAGGAUAUCGCUAUUGUAAUCAUGAAACAUGAUUACAAUAGCGAGAAGGACAUAUGCUCC | 7.53 | 10.2 | – | – |
| GUUCUUCCUGUAAGGAUAUCCAUGUAUCAAUUUAUGGAGAAGGUACAUGAGGAUCACCCAUGUCACCCGCGUUA | 20.9 | 50.7 | – | – |
| AUCAGCUCGUCAGGAUAUGCGUCACUGCUUCGGCAGUGUGGUAAGAUCACAUGAGGAUCACCCAUGUAGAAGGGACGAGCUGAU | 9.91 | 75.2 | – | – |
| AUAUAAAAUAUAGGAUAUGGAAACAUGAGGAUCACCCAUGUAUGAUAAGAUAAAUUAUGAUAUAGCCAGAAGGAUACAAUAUAA | – | – | 31.3 | 38.3 |
| AGUCCAGAAGGAUAUACAUAGGUGAUAAAAAAAAAAAAACUACAUGAGGAUCACCCAUGUAGAAGGUCUGGACA | 61.9 | 40 | – | – |
| UACUACGCAGGAUAUACAUGAGGAUCACCCAUGUGUCUGCGAUAGGCACGUGAAAUCCGUAGAAGGGUGUAGAU | 42 | 109 | – | – |
| UGGUACUAGGGAGGAUAUGGGAAGAUACAUGAGGAUCACCCAUGUUUAAGAAUGCCGAGAUGCAACUAGAAGGCCCUAGUACCU | – | – | 371 | 21.9 |
| UUUUAACAUGAGGAUCACCCAUGUGAGGAUAUCGAAAUUUAUAUUUAUAUUAAUAAUUCGAGAAGGCACAUUUU | 172 | 165 | – | – |
| CCAGAGACAUAAGGAUAUCGAGUGGAAUACACUCGAGAAGGUAUGUGAAAACAUGAGGAUCACCCAUGUGAUCAAUACUCUGGA | – | – | 19.4 | 20.2 |
| CGAUAUUAUAGAGGAUAUGUUUAACAUGAGGAUCACCCAUGUGAGGUGGAAUUAAUGUAUUACUUACAGAAGGCUAUACAAUCG | 316 | 432 | – | – |
| ACUUUAACUCGACAUGAGGAUCACCCAUGUCCUAGUACUACACAGGAUAUCUCGGACUCCUCGUGAGAGAAGGGUGAGCACUAA | – | – | 395 | 587 |
| CUCUUGUAAGGAUAUCUGACAAGUGACGAAAGUCACAGUUCAGAGAAGGUACAUGAGGAUCACCCAUGUAGAAC | 76.7 | 64.4 | – | – |
| ACGGUGGUCACAGGAUAUCCGGCCCGCGUGGCCGGAGAAGGGUGACUCAGAACCACAUGAGGAUCACCCAUGUGCCUUGCCGUA | – | – | 102 | 35.5 |
